# Measured values reported in ChEMBL document CHEMBL1158387, “Regioselective synthetic approaches towards 1,2,8,9-tetraazadispiro[4.1.4.2]trideca-2,9-dien-6-ones of potential antimicrobial properties” (2009).
# The source made the active and inactive calls. No cut-off for these calls is given here.
# Key:
# Type in all cases: functional
# Candida albicans = experiment: Antifungal activity against Candida albicans ATCC 20260 after 18 hrs by agar dilution technique
# Method in brief: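 Agar dilution per CLSI with compounds dissolved in DMSO and spotted onto agar against ATCC standard strains. Plates were incubated at 37 °C for 18 h.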
# Staphylococcus aureus = experiment: Antibacterial activity against Staphylococcus aureus ATCC 25923 after 18 hrs by agar dilution technique
# Method in brief: (§1)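 Agar dilution per CLSI; compounds dissolved in DMSO; plates incubated at 37 °C for 18 h; MIC taken as lowest compound concentration spot with no growth. Standard ATCC strains.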
# Escherichia coli = experiment: Antibacterial activity against Escherichia coli ATCC 25922 after 18 hrs by agar dilution technique; method in brief: as §1
# Proteus vulgaris = experiment: Antibacterial activity against Proteus vulgaris ATCC 13315 after 18 hrs by agar dilution technique; method in brief: as §1
# Streptococcus agalactiae = experiment: Antibacterial activity against Streptococcus agalactiae […] after 18 hrs by agar dilution technique; method in brief: as §1
# Enterococcus faecalis = experiment: Antibacterial activity against Enterococcus faecalis ATCC 29212 after 18 hrs by agar dilution technique; method in brief: as §1
# Klebsiella pneumoniae = experiment: Antibacterial activity against Klebsiella pneumoniae ATCC 33495 after 18 hrs by agar dilution technique; method in brief: as §1
Compound,MIC (Candida albicans),"MIC (Staphylococcus aureus; ATCC 25923, 18 h)","MIC (Escherichia coli; ATCC 25922, 18 h)","MIC (Proteus vulgaris; ATCC 13315, 18 h)",MIC (Streptococcus agalactiae),"MIC (Enterococcus faecalis; ATCC 29212, 18 h)","MIC (Klebsiella pneumoniae; ATCC 33495, 18 h)","MIC (Candida albicans; ATCC 20260, 18 h)",MIC (Staphylococcus aureus),MIC (Escherichia coli),MIC (Proteus vulgaris),MIC (Enterococcus faecalis),MIC (Klebsiella pneumoniae)
O=C1C2(CCC13C(c1ccc(F)cc1)C(c1ccccc1)=NN3c1ccccc1)C(c1ccc(F)cc1)C(c1ccccc1)=NN2c1ccccc1 (centres undefined),inactive,5 µg/mL,5 µg/mL,10 µg/mL,10 µg/mL,10 µg/mL,10 µg/mL,–,–,–,–,–,–
Cc1ccc(/C=C2\CC[C@]3(C2=O)[C@H](c2ccc(C)cc2)C(c2ccccc2)=NN3c2ccccc2)cc1,inactive,2.5 µg/mL,0.6 µg/mL,1.3 µg/mL,5 µg/mL,5 µg/mL,1.3 µg/mL,–,–,–,–,–,–
Cc1ccc(N2N=C(c3ccccc3)C(c3ccccc3)C23CCC2(C3=O)C(c3ccccc3)C(c3ccccc3)=NN2c2ccc(C)cc2)cc1 (centres undefined),inactive,2.5 µg/mL,10 µg/mL,5 µg/mL,2.5 µg/mL,5 µg/mL,5 µg/mL,–,–,–,–,–,–
Cc1ccc(N2N=C(c3ccccc3)C(c3ccc(F)cc3)C23CCC2(C3=O)C(c3ccc(F)cc3)C(c3ccccc3)=NN2c2ccc(C)cc2)cc1 (centres undefined),inactive,10 µg/mL,10 µg/mL,10 µg/mL,2.5 µg/mL,10 µg/mL,10 µg/mL,–,–,–,–,–,–
O=C(O)c1cn(C2CC2)c2cc(N3CCNCC3)c(F)cc2c1=O [CIPROFLOXACIN],inactive,0.3 µg/mL,0.3 µg/mL,0.3 µg/mL,0.6 µg/mL,0.3 µg/mL,1.3 µg/mL,–,–,–,–,–,–
C[C@@H]1[C@H](O)[C@@H](C)/C=C/C=C/C=C/C=C/C=C/C=C/C=C/[C@H](O[C@@H]2O[C@H](C)[C@@H](O)[C@H](N)[C@@H]2O)C[C@@H]2O[C@](O)(C[C@@H](O)C[C@@H](O)[C@H](O)CC[C@@H](O)C[C@@H](O)CC(=O)O[C@H]1C)C[C@H](O)[C@H]2C(=O)O [AMPHOTERICIN B],–,–,–,–,inactive,–,–,4 µg/mL,inactive,inactive,inactive,inactive,inactive
O=C1/C(=C/c2ccc(F)cc2)CC[C@@]12[C@H](c1ccc(F)cc1)C(c1ccccc1)=NN2c1ccccc1,inactive,10 µg/mL,10 µg/mL,5 µg/mL,5 µg/mL,5 µg/mL,2.5 µg/mL,–,–,–,–,–,–
Cc1ccc(N2N=C(c3ccccc3)C(c3ccc(Cl)cc3)C23CCC2(C3=O)C(c3ccc(Cl)cc3)C(c3ccccc3)=NN2c2ccc(C)cc2)cc1 (centres undefined),inactive,10 µg/mL,10 µg/mL,10 µg/mL,10 µg/mL,10 µg/mL,5 µg/mL,–,–,–,–,–,–
Cc1ccc(N2N=C(c3ccccc3)[C@@H](c3ccccc3)[C@@]23CC/C(=C\c2ccccc2)C3=O)cc1,inactive,0.6 µg/mL,5 µg/mL,5 µg/mL,1.3 µg/mL,1.3 µg/mL,2.5 µg/mL,–,–,–,–,–,–
O=C1C2(CCC13C(c1ccc(Cl)cc1)C(c1ccccc1)=NN3c1ccccc1)C(c1ccc(Cl)cc1)C(c1ccccc1)=NN2c1ccccc1 (centres undefined),inactive,10 µg/mL,10 µg/mL,10 µg/mL,10 µg/mL,10 µg/mL,10 µg/mL,–,–,–,–,–,–
O=C1/C(=C/c2ccccc2)CC[C@@]12[C@H](c1ccccc1)C(c1ccccc1)=NN2c1ccccc1,inactive,5 µg/mL,5 µg/mL,2.5 µg/mL,2.5 µg/mL,2.5 µg/mL,2.5 µg/mL,–,–,–,–,–,–
O=C1C2(CCC13C(c1ccccc1)C(c1ccccc1)=NN3c1ccccc1)C(c1ccccc1)C(c1ccccc1)=NN2c1ccccc1 (centres undefined),inactive,1.3 µg/mL,10 µg/mL,10 µg/mL,2.5 µg/mL,2.5 µg/mL,10 µg/mL,–,–,–,–,–,–
